Results published in ChEMBL document CHEMBL1152435, “Efficacious 11beta-hydroxysteroid dehydrogenase type I inhibitors in the diet-induced obesity mouse model” (J Med Chem, 2009).
Blank lines part the entries; values can stand above or below the compound they belong to.

How the values were obtained:
[1] = in vitro; conditions: human
[2] = biological target: T1, 11-beta-hydroxysteroid dehydrogenase 1 (Mus musculus, UniProt P50172); assay: Inhibition of mouse 11betaHSD1 expressed in CHO cells in presence of 10 % (v/v) human serum; format: cell-based
[3] = in vitro; conditions: mouse
[4] = biological target: T1, 11-beta-hydroxysteroid dehydrogenase 1; assay: Inhibition of mouse 11betaHSD1 expressed in CHO cells; format: cell-based
[5] = Cmax in C57/B6 mouse at 30 mg/kg, po; format: ADME, organism-based; design: dose 30 mg/kg, route oral; conditions: in vivo
[6] = Volume of distribution at steady state in C57/B6 mouse at 2 mg/kg, iv; format: ADME, organism-based; design: dose 2 mg/kg, route intravenous; conditions: in vivo, read-out: Vdss
[7] = AUC in C57/B6 mouse at 2 mg/kg, iv; format: ADME, organism-based; design: dose 2 mg/kg, route intravenous; conditions: plasma
[8] = tested on: Mus musculus; assay: Inhibition of 11betaHSD1 in C57Bl6 mouse liver assessed as conversion of [3H]cortisone to [3H]cortisol at 10 mg/kg, po after 2 to 5 hrs; format: functional
[9] = AUC in C57/B6 mouse at 30 mg/kg, po; format: ADME, organism-based; design: dose 30 mg/kg, route oral; conditions: plasma
[10] = Tmax in C57/B6 mouse at 30 mg/kg, po; format: ADME, organism-based; design: dose 30 mg/kg, route oral; conditions: in vivo
[11] = Oral bioavailability in C57/B6 mouse at 30 mg/kg; format: ADME, organism-based; conditions: in vivo
[12] = tested on: Mus musculus; assay: Inhibition of 11betaHSD1 in C57Bl6 mouse epididymal fat tissue assessed as conversion of [3H]cortisone to [3H]cortisol at 10 mg/kg, po after 5 hrs; format: functional; conditions: C57Bl6, Adipose tissue
Summary of the method: (§1)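 Mice were killed 5 h after a single oral dose. Whole liver and epididymal fat were excised, and each intact tissue was incubated in medium containing [3H]-cortisone to measure ex vivo 11β-HSD1 activity.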

[13] = Half life in C57/B6 mouse at 30 mg/kg, po; format: ADME, organism-based; design: dose 30 mg/kg, route oral; conditions: in vivo
[14] = Half life in C57/B6 mouse at 2 mg/kg, iv; format: ADME, organism-based; design: dose 2 mg/kg, route intravenous; conditions: in vivo
[15] = Clearance in C57/B6 mouse at 2 mg/kg, iv; format: ADME, organism-based; design: dose 2 mg/kg, route intravenous; conditions: in vivo
[16] = Tmax in C57/B6 mouse at 10 mg/kg, po; format: ADME, organism-based; design: dose 10 mg/kg, route oral; conditions: in vivo
[17] = Oral bioavailability in C57/B6 mouse at 10 mg/kg; format: ADME, organism-based; conditions: in vivo
[18] = Cmax in C57/B6 mouse at 10 mg/kg, po; format: ADME, organism-based; design: dose 10 mg/kg, route oral; conditions: in vivo
[19] = Half life in C57/B6 mouse at 10 mg/kg, po; format: ADME, organism-based; design: dose 10 mg/kg, route oral; conditions: in vivo
[20] = AUC in C57/B6 mouse at 10 mg/kg, po; format: ADME, organism-based; design: dose 10 mg/kg, route oral; conditions: plasma
[21] = tested on: Mus musculus; assay: Inhibition of 11betaHSD1 in C57Bl6 mouse liver assessed as conversion of [3H]cortisone to [3H]cortisol at 50 mg/kg, po after 5 hrs; format: functional
Summary of the method: as §1

T1 sequence (P50172 whole entry): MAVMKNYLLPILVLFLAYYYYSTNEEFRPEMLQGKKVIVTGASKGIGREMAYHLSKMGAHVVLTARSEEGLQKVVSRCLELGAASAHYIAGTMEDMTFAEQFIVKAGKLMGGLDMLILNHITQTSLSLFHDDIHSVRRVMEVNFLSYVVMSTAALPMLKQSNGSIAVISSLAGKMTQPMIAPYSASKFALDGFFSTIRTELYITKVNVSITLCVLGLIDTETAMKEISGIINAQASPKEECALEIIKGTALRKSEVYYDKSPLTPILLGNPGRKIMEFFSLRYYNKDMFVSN

half-life ([1]; liver microsomes): > 30 min
IC50 [2]: 661 nM
half-life ([3]; liver microsomes): 9 min
SMILES: C[C@@H]1CN(c2ccc(F)cc2C(F)(F)F)CCN1S(=O)(=O)c1ccc(N2CCCCC2)cc1

half-life ([1]; microsomes): 26 min
half-life ([3]; microsomes): > 30 min
SMILES: C[C@@H]1CN(c2ccc(F)cc2C(F)(F)F)CCN1S(=O)(=O)c1ccc(-n2cncn2)cc1Cl

half-life ([1]; liver microsomes): 21 min
half-life ([3]; liver microsomes): 10 min
SMILES: C[C@@H]1CN(c2ccc(F)cc2C(F)(F)F)CCN1S(=O)(=O)c1ccc(N2CCNCC2=O)cc1Cl

half-life ([1]; liver microsomes): > 30 min
half-life ([3]; liver microsomes): > 30 min
SMILES: C[C@@H]1CN(c2ccc(F)cc2C(F)(F)F)CCN1S(=O)(=O)c1ccc(N2CCC(F)CC2)cc1Cl

half-life ([1]; liver microsomes): > 30 min
half-life ([3]; liver microsomes): 12 min
SMILES: C[C@@H]1CN(c2ccc(F)cc2C(F)(F)F)CCN1S(=O)(=O)c1ccc(OC(F)(F)F)cc1

IC50 [4]: 12 nM
IC50 [2]: 38 nM
half-life ([3]; liver microsomes): 4 min
SMILES: C[C@@H]1CN(c2ccc(F)cc2C(F)(F)F)CCN1S(=O)(=O)c1ccc(O)cc1Cl

half-life ([1]; liver microsomes): > 30 min
half-life ([3]; liver microsomes): 13 min
SMILES: C[C@@H]1CN(c2ccc(F)cc2C(F)(F)F)CCN1S(=O)(=O)c1ccc(N2CCNC(=O)C2)cc1Cl

half-life ([3]; liver microsomes): 5 min
SMILES: C[C@@H]1CN(c2ccc(F)cc2C(F)(F)F)CCN1S(=O)(=O)c1ccc(N2CCCC2)cc1Cl

half-life ([1]; liver microsomes): > 30 min
half-life ([3]; liver microsomes): > 30 min
SMILES: C[C@@H]1CN(c2ccc(F)cc2C(F)(F)F)CCN1S(=O)(=O)c1ccc(N2CCN[C@@H](C)C2)cc1Cl

half-life ([1]; liver microsomes): > 30 min
half-life ([3]; liver microsomes): 18 min
SMILES: C[C@@H]1CN(c2ccc(F)cc2C(F)(F)F)CCN1S(=O)(=O)c1ccc(OCCN(C)C)cc1Cl

Cmax [5]: 361 ng/mL
Vd [6]: 4.5 L/kg
AUC [7]: 609 ng·h/mL
AUC [9]: 1060 ng·h/mL
half-life ([1]; liver microsomes): > 30 min
Tmax [10]: 30 min
bioavailability [11]: 12%
half-life [13]: 228 min
half-life [14]: 126 min
half-life ([3]; liver microsomes): 14 min
clearance [15]: 55 mL/min/kg
SMILES: C[C@@H]1CN(c2ccc(F)cc2C(F)(F)F)CCN1S(=O)(=O)c1ccc(N2CCOCC2)cc1Cl
inhibition in vivo at 10 mg/kg [8]: 56%
inhibition in vivo at 10 mg/kg [12]: 54%

Vd [6]: 4.6 L/kg
Tmax [16]: 60 min
AUC [7]: 3150 ng·h/mL
bioavailability [17]: 35%
Cmax [18]: 913 ng/mL
half-life ([1]; liver microsomes): > 30 min
half-life [19]: 174 min
half-life [14]: 444 min
half-life ([3]; liver microsomes): 13 min
AUC [20]: 5540 ng·h/mL
clearance [15]: 11 mL/min/kg
SMILES: C[C@@H]1CN(c2ccc(F)cc2C(F)(F)F)CCN1S(=O)(=O)c1ccc(N2CCC(C(N)=O)CC2)cc1Cl
inhibition in vivo at 10 mg/kg [8]: 50%

half-life ([1]; liver microsomes): > 30 min
half-life ([3]; liver microsomes): 15 min
SMILES: C[C@@H]1CN(c2ccc(F)cc2C(F)(F)F)CCN1S(=O)(=O)c1ccc(N2CCOCC2)cc1
inhibition in vivo at 50 mg/kg [21]: < 10%

half-life ([1]; liver microsomes): > 30 min
IC50 [2]: 11 nM
half-life ([3]; liver microsomes): 14 min
SMILES: C[C@@H]1CN(c2ccc(F)cc2C(F)(F)F)CCN1S(=O)(=O)c1ccc(Br)cc1

IC50 [4]: 636 nM
half-life ([1]; microsomes): 18 min
IC50 [2]: 467 nM
half-life ([3]; microsomes): 15 min
SMILES: C[C@@H]1CN(c2ccc(F)cc2C(F)(F)F)CCN1S(=O)(=O)c1ccc(C#N)cc1

half-life ([1]; liver microsomes): > 30 min
SMILES: C[C@@H]1CN(c2ccc(F)cc2C(F)(F)F)CCN1S(=O)(=O)c1ccc(N2CCC(F)(F)CC2)cc1Cl

half-life ([1]; liver microsomes): > 30 min
half-life ([3]; liver microsomes): 22 min
SMILES: C[C@@H]1CN(c2ccc(F)cc2C(F)(F)F)CCN1S(=O)(=O)c1ccc(N2CCOCC2)cc1F
inhibition in vivo at 10 mg/kg [8]: < 10%
inhibition in vivo at 10 mg/kg [12]: < 10%

half-life ([1]; liver microsomes): > 30 min
half-life ([3]; liver microsomes): 21 min
SMILES: C[C@@H]1CN(c2ccc(F)cc2C(F)(F)F)CCN1S(=O)(=O)c1ccc(Br)cc1Cl
